# Bioassay records as filed in PubChem BioAssay.
# This is a sample that favours compounds with a hit; in the whole collection about 2.1% have one here.
# PABP FP inh: PABP poly(A) RNA binding inhibitors, primary screen, biochemical, fluorescence polarization, uHTS; 1% of 290,000 active; inhibition, % at 35 µM; AID 2014, 2009; Polyadenylate-binding protein 1 (Homo sapiens), P11940;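 further: calls also rest on retests at 20 µM and on dose response follow-up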
# PABP1 MLLE inh: inhibitors of PABP1 MLLE–PAM2 peptide binding, primary screen, biochemical, fluorescence polarization, FITC-PAM2, GST-MLLE; Polyadenylate-binding protein 1 (Homo sapiens), P11940; inhibition, % at 20 µM; 0.36% of 360,000 active; AID 588489, 2011; in the data active means inhibition above about 35%, passing the limit was not always enough;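 further: plate controls were DMSO wells with GST-MLLE for no effect and wells lacking GST-MLLE protein for full effect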
# HCV NS3 hel inh: inhibitors of HCV NS3 helicase, primary screen, biochemical, Cy5 molecular beacon fluorescence | inhibition, % at 10.9 µM | Hepatitis C virus NS3 helicase | 0.56% of 290,000 active | NS3 helicase DNA unwinding | AID 1800, 2009;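 active means inhibition above the mean of all tested compounds plus 3 SD, set per campaign, cut at about 35% in these data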;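 further: 0% = DMSO wells and 100% = thioflavine S control wells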
#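 Measured by: Cy5 fluorescence, 0 and 60 min reads / Assay system: NS3 helicase fragment of HCV / Control set: low DMSO, high thioflavine S at 110 µM / Times: 1 h reaction at 25 °C, ATP-initiated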
# EBNA-1 inhibitor: EBNA-1 DNA-binding inhibitors, primary screen, biochemical, fluorescence polarization; AID 1950, 2009; inhibition, % at 14.8 µM; 0.34% of 300,000 active; in the data active means inhibition above about 28%
# eIF4H FP inh: human eIF4H binding inhibitors, primary screen, translation initiation inhibitor project, biochemical, uHTS, fluorescence polarization; inhibition, % at 35 µM; AID 2012, 2009; Eukaryotic translation initiation factor 4H (Homo sapiens), Q15056; 0.94% of 290,000 active; eIF4H fluorescence polarization binding assay;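 further: calls also rest on retests at 20 µM and on dose response follow-up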
# ZTA counter: counter-screen for EBNA-1 inhibitors: inhibitors of Epstein-Barr virus ZTA; ZTA-DNA binding, fluorescence polarization; inhibition, % at 11 µM; 0.15% of 320,000 active; AID 2234; in the data active means inhibition above about 33%
# Target sequence (P03206 whole entry, looked up): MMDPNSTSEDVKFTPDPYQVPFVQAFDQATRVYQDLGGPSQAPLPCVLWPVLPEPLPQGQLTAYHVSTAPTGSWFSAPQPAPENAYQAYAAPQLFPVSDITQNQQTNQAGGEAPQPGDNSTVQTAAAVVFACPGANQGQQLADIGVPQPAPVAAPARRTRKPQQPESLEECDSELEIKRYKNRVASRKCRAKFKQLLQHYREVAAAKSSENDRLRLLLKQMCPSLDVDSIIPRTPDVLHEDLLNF
# NS3 helicase cf: HCV NS3 helicase inhibitors, retest, confirmation, biochemical, Cy5 molecular beacon fluorescence, triplicate. 31% of 1,600 active. inhibition, % at 10.9 µM. shares compounds with HCV NS3 hel inh. AID 1943, 2009. NS3 helicase DNA unwinding;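 active means inhibition above the mean of all tested compounds plus 3 SD, cutoff set per campaign, cut at about 36% in these data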
# DNA FID counter: compounds displacing fluorescent DNA intercalator, artefact control for HCV NS3 helicase inhibitor project, biochemical, FID fluorescence, triplicate; shares compounds with HCV NS3 hel inh; DNA fluorescent intercalator displacement; inhibition, % at 7.9 µM; 4% of 1,600 active; in the data active means inhibition above about 37%;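 further: 0% = vehicle and 100% = reference compound; higher means more displacement of ethidium bromide from the DNA hairpin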
# DNA FID DR: compounds displacing fluorescent intercalator from DNA, dose response, counter-screen for HCV NS3 helicase inhibitor project, biochemical, fluorescence | 120 tested, under 10 active | AID 2172, 2009 | fluorescent intercalator displacement from DNA | shares compounds with HCV NS3 hel inh | IC50, µM
# Numbers without * were called inactive; i = inactive; ? = inconclusive; · = no result given. Unless noted, how the calls were made is not given here.
SMILES,PABP FP inh,PABP1 MLLE inh,HCV NS3 hel inh,EBNA-1 inhibitor,eIF4H FP inh,ZTA counter,NS3 helicase cf,DNA FID counter,others
Cc1ccc(CSC2=Nc3ccccc3C3=NC(CCC(=O)NCc4ccco4)C(=O)N23)cc1 (configuration not stated),6.6,-6.1,47.1*,-5.0,1.2,1.4,-13.9,-38.4,
Cc1csc(CN(C)C(=O)CC2C(=O)NCCN2Cc2ccc(-c3ccccc3)cc2)n1 (configuration not stated),8.5,2.4,-5.1,0.8,0.8,-13.1,·,·,
CCOC1=C2[C@H](c3ccccc3F)N(S(=O)(=O)c3ccc(C)cc3)C[C@H]2n2c(=O)n(-c3ccccc3)c(=O)n2C1,·,2.8,·,·,·,·,·,·,
CCCCC(=O)N/N=C(\C)CC(=O)Nc1ccccc1Br,-2.2,-1.4,-7.8,0.9,-2.8,-4.5,·,·,
O=C(O)C1Nc2c(O)cc(Cl)c([N+](=O)[O-])c2C2C=CCC12 (configuration not stated),5.4*,18.6,70.0*,57.8*,?,90.5*,78.7*,21.6,
COc1cc(NC(=O)CN2CCN(c3ccccc3O)CC2)c(C)cc1[N+](=O)[O-],1.3,-21.4,-10.1,-9.0,-1.1,-5.7,·,·,
Cc1cn(C2CCCCO2)c(=O)[nH]c1=O (configuration not stated),·,5.3,·,·,·,·,·,·,
CC(/C=C1\SC(=S)N(CCCC(=O)Nc2ccc(C(=O)O)c(O)c2)C1=O)=C\c1ccccc1,-9.3,·,73.0*,17.5,15.3,22.9,72.8*,69.2*,
COC(=O)C1=C(C)OC(N)=C(C#N)C1c1ccsc1 (configuration not stated),-4.0,6.4,1.7,5.1,3.5,13.0,·,·,
Cc1ccc(S(=O)(=O)NC(=O)c2cc(C)n(-c3ccc(N(C)C)cc3)c2C)cc1,-4.9,0.6,41.9*,-1.9,-8.6,-0.5,-3.0,-23.8,
O=C(NCCc1cccc(Cl)c1)c1cccc([N+](=O)[O-])c1,-1.0,10.4,-1.2,0.4,-11.4,-26.4,·,·,
O=C(O)c1cc(-c2ccco2)nn1-c1ccc(Cl)cc1,-6.1,-1.1,44.0*,·,80.3,·,83.2*,6.8,
O=c1cc(-c2ccc([N+](=O)[O-])cc2)nc2cc(-c3ccc(Cl)cc3)[nH]n12,1.9,·,48.1*,-9.1,49.0,13.2,30.1,-1.1,
Cc1cn(CC2COC(C)(C)O2)c(=O)[nH]c1=O (configuration not stated),0.0,3.1,37.9*,6.5,-7.6,13.6,-1.7,10.4,
Cn1c(=O)c2ccccc2n(CC(=O)N2CCCc3ccccc32)c1=O,13.9,0.6,37.3*,-7.7,0.5,-10.0,-6.2,-14.1,
COc1ccc(C(=O)CC(=O)C(=O)Nc2ccc([N+](=O)[O-])cc2C)cc1,-3.5,13.3,36.6*,1.9,5.2,4.1,-7.8,-7.3,
COc1ccc(CNS(=O)(=O)c2ccc3c(c2)N(C(C)=O)CCO3)cc1,14.6,-3.7,-1.6,-1.0,-12.0,6.2,·,·,
CO/N=C/c1ccc(N2CCN(C(=O)c3ccc(F)cc3)CC2)c([N+](=O)[O-])c1,8.9,17.1,40.5*,2.2,1.2,-9.6,-16.1,-32.2,
O=C(CSc1nnc(-c2ccco2)c(-c2ccco2)n1)c1ccccc1,101.0*,21.6,40.9*,-2.0,110.0*,-1.3,90.6*,45.0*,
COc1ccc(-c2csc(NC(=O)c3nc(-c4ccccc4)oc3C)n2)cc1,-7.5,-0.1,-2.4,3.4,-16.9,-1.5,·,·,
Cc1ccc(-c2nc3ncccn3c2Nc2ccccc2C)o1,?,-3.3,-10.9,-15.1,12.8,-13.1,·,·,
Cc1cc(C(=O)N/N=C/c2ccc(O)c(O)c2O)c(C)n1-c1ccccc1,2.6,3.0,45.5*,·,76.0,·,-13.7,5.2,
CCc1ccccc1OCC(=O)NC1CCCC1,-6.5,9.0,49.5*,·,-0.1,·,-0.6,-6.7,
CC(C)(Oc1ccc(-c2ccco2)cc1)C(=O)O,29.2,·,41.1*,0.6,45.4,-8.0,30.1,3.5,
Cc1ccc(NC(=S)Nc2cccc(-c3n[nH]c(=S)o3)c2)cc1,-2.6,27.7,39.5*,-4.8,3.6,-10.3,35.1,-6.0,
SMILES,PABP FP inh,PABP1 MLLE inh,HCV NS3 hel inh,EBNA-1 inhibitor,eIF4H FP inh,ZTA counter,NS3 helicase cf,DNA FID counter,others
CC1CC(C)CN(C(=O)c2ccc3c(c2)OCCO3)C1 (configuration not stated),·,2.6,·,·,·,-7.8,·,·,
O=C(O)c1cc(-c2ccco2)nn1-c1cccc(Cl)c1,9.1*,-21.7,47.5*,6.9,83.1,9.7,31.6,-0.3,
CCOc1ccccc1NC(=O)C(=O)CC(=O)c1ccc(OC)cc1,4.1,-17.6,37.1*,-7.5,9.4,-12.7,-33.2,-0.9,
Cc1c(NC(=O)c2cccc(NC(=O)C(C)Oc3ccccc3)c2)c(=O)n(-c2ccccc2)n1C (configuration not stated),·,-14.5,·,·,·,·,·,·,
Cc1ccc(-c2csc(N/N=C/c3ccco3)n2)cc1,-4.6,29.1,46.4*,-2.5,0.7,-9.0,-11.4,13.3,
S=c1[nH]nc(-c2cccc(Cl)c2)n1/N=C/c1ccco1,13.4,·,22.3,9.4,13.5,-17.9,·,·,
Oc1ccc(/C=N/N(Cc2ccccc2)c2ccccc2)c(O)c1O,-3.9,-17.8,71.3*,·,56.9,·,-13.4,21.6,
COC(=O)c1ccc(N2NC(=O)/C(=C/c3ccc(OC)c(OC)c3)C2=O)cc1,-1.8,28.9,39.8*,2.7,-3.9,9.8,-16.3,-7.1,
CCN(CC)c1ccc(C2Nc3cccc4cccc(c34)N2)c(O)c1,2.8,6.5,1.9,-18.8,10.4,-11.3,·,·,
CCCCCOc1ccc(/C=c2\sc3nc(=O)c(-c4ccccc4)nn3c2=O)cc1OC,-16.4,11.1,43.0*,6.7,16.0,8.9,72.0*,-20.2,DNA FID DR=>79.4
CCOC(=O)c1cc2c(C)n(-c3ccc(OCC)cc3)c(C)c2ccc1=O,22.8,9.9,55.3*,-1.0,3.3,3.8,-11.8,-9.3,
O=C1CC(N2CCN(Cc3ccc4c(c3)OCO4)CC2)C(=O)N1c1cccc2ccccc12 (configuration not stated),10.9,-7.3,-6.2,1.8,-4.4,10.4,·,·,
